From article PMC3663483 (Nature, 2012)

Legend:
GFP-labelled PC3 cells = experiment: Real-time imaging of cell migration; type: cell-based, human; settings: starting at 6 h of treatment
Procedure, shortened: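 GFP-labelled PC3 cells were plated on poly-D-lysine-coated chamber slides and left to adhere for 24 h. Wells were then scratch-wounded. Wide-field fluorescence time-lapse was run under CO2 and temperature control, with DIC and GFP frames every 2 min. Cell centroids were tracked manually to give xy paths, velocity and distance. Analysis covered hours 3–4 and 6–7 of treatment, with 34 cells per condition and ANOVA.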

[1] = test system: 4EBP1 and p70S6K1/2 phosphorylation; experiment: Preclinical trial in Pten L/L mice: mTOR effector phosphorylation; type: in vivo, mouse; settings: INK128 1 mg/kg or RAD001 10 mg/kg daily gavage
Procedure, shortened: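 Nine- and twelve-month-old PtenL/L mice were dosed daily by oral gavage, with vehicle 5% […], 15% NMP, 80% water. Whole prostates were removed, microdissected, frozen in liquid nitrogen and pulverised. Protein lysates were immunoblotted with antibodies to phospho-4EBP1 T37/46, 4EBP1, phospho-p70S6K T389, phospho-rpS6 S240/244 and rpS6.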

[2] = test system: Pten^L/L prostate cancer mouse model; type: in vivo; settings: Pten L/L mice; for apoptosis in prostate / cell proliferation in prostate: INK128 1 mg/kg or RAD001 10 mg/kg daily gavage
Procedure, shortened: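 PtenL/L mice aged nine or twelve months were given daily oral gavage; vehicle was 5% polyvinylpropyline, 15% NMP, 80% water. Body weight was taken every 3 days for toxicity. In the 28-day study, prostates were MRI-imaged at 14 T on days 0 and 28. Prostates and lymph nodes were formalin-fixed and cut as 5 μm paraffin sections. Nodes were stained for CK8 and androgen receptor, and metastasis areas were measured.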

[3] = test system: multiple cancer cell lines; experiment: Apoptosis analysis; type: cell-based, human
Procedure, shortened: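 LNCaP and A498 cells, after treatment, were labelled with Annexin V-FITC and propidium iodide per kit instructions. Annexin/PI staining was acquired by flow cytometry to score apoptotic cells.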

[4] = test system: mTOR effectors 4EBP1, p70S6K1/2 and AKT; experiment: Western blot of downstream mTOR effectors in PC3 cells; type: cell-based, human; settings: PP242 2.5 μM, rapamycin 50 nM, 3-h treatment
[5] = test system: PC3 human prostate cancer cells; experiment: Ribosome profiling of PC3 cells; type: cell-based; settings: 3 h, rapamycin 50 nM
[6] = test system: Jurkat lymphoid cell line; settings: cited from earlier work

Structure (SMILES)	cancer cell migration (GFP-labelled PC3 cells)	4EBP1 and p70S6K1/2 phosphorylation [1]	decrease in prostatic intraepithelial neoplasia (PIN) lesions ([2]; INK128 1 mg/kg daily gavage)	prostate cancer volume ([2]; INK128 1 mg/kg daily gavage, MRI day 0 and day 28)	apoptosis in prostate [2]	cell proliferation in prostate [2]	programmed cell death [3]	regression of PIN lesions ([2]; RAD001 10 mg/kg daily gavage)	activity of downstream mTOR effectors 4EBP1, p70S6K1/2 and AKT [4]	effect on gene expression by ribosome profiling [5]	sensitivity to rapamycin treatment [6]
CC(C)n1nc(-c2ccc3oc(N)nc3c2)c2c(N)ncnc21 [INK128]	inhibits cancer cell migration	completely restored to wild-type levels	50%	marked reduction	tenfold increase	decreased proliferation	induced programmed cell death	–	–	–	–
CO[C@H]1C[C@@H]2CC[C@@H](C)[C@@](O)(O2)C(=O)C(=O)N2CCCC[C@H]2C(=O)O[C@H]([C@H](C)C[C@@H]2CC[C@@H](OCCO)[C@H](OC)C2)CC(=O)[C@H](C)/C=C(\C)[C@@H](O)[C@@H](OC)C(=O)[C@H](C)C[C@H](C)/C=C/C=C/C=C/1C [RAD001]	–	only decreased p70S6K1/2 phosphorylation levels	–	–	no significant effect	limited decrease	–	only partial regression	–	–	–
CO[C@H]1C[C@@H]2CC[C@@H](C)[C@@](O)(O2)C(=O)C(=O)N2CCCC[C@H]2C(=O)O[C@H]([C@H](C)C[C@@H]2CC[C@@H](O)[C@H](OC)C2)CC(=O)[C@H](C)/C=C(\C)[C@@H](O)[C@@H](OC)C(=O)[C@H](C)C[C@H](C)/C=C/C=C/C=C/1C [rapamycin]	–	–	–	–	–	–	–	–	only blocks p70S6K1/2 activity	did not markedly affect gene expression	particularly sensitive
